Activity calls are given as the source filed them. The rule behind the calls is not given here.
Tests used:
[1] = tested on: MDA-MB-231; experiment: Induction of apoptosis in human MDA-MB-231 cells assessed as reduction of cdc2 phosphorylation at T161 catalytic site at 10 uM by Western blot analysis; format: functional, cell-based; conditions: TDE = time-dependent effect
Outline: (§1)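 MDA-MB-231 cells were treated with 10 µM compound for 1, 3, 6, 12 and 24 h and lysed. Equal protein was resolved by 10% SDS–PAGE and immunoblotted for phospho-cdc2 (T161, Y15), cdc2 and cyclin B, with actin as loading standard and ECL detection.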

[2] = tested on: MDA-MB-231; experiment: Induction of apoptosis in human MDA-MB-231 cells assessed as reduction of cdc2 phosphorylation at Y15 regulatory site at 10 uM by Western blot analysis; format: functional, cell-based; conditions: TDE = time-dependent effect; outline: as §1
[3] = tested on: MDA-MB-231; experiment: Drug uptake in human MDA-MB-231 cell cytoplasm at 10 uM after 1 hr using propidium iodide staining by two-photon confocal microscopy; format: ADME, cell-based; conditions: mda-mb-231, 1 h
Outline: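 Cells (5 × 10^5) were treated with 10 µM compound for 1 h, PBS-washed and fixed in 4% formaldehyde. Nuclei were stained with propidium iodide for 5 min before mounting. Imaging used two-photon confocal microscopy, 63× oil, excitation 720 nm, emission 480–520 nm, with DIC for morphology.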

[4] = species on record: Homo sapiens; experiment: Binding affinity to human breast cancer tissue at 10 uM after 1 hr by two-photon confocal microscopic analysis; format: functional
Outline: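 Breast cancer tissue sections were dewaxed and rehydrated, then given epitope retrieval for 20 min at 100 °C. They were blocked with goat serum, exposed to 10 µM compound or dansyl ethylenediamine control for 1 h at room temperature, washed and mounted. Dansyl fluorescence was imaged.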

[5] = tested on: MDA-MB-231; experiment: Induction of apoptosis in human MDA-MB-231 cells assessed as increase in Bax protein level at 10 uM after 48 hrs by Western blotting; format: functional, cell-based
Outline: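 MDA-MB-231 cells were treated with vehicle or 10 µM compound for 48 h (and 72 h). Lysates were cleared and protein measured by BCA. Equal protein was run on 10% SDS–PAGE and transferred to PVDF, blocked in 5% milk overnight, and probed 2 h with anti-Bcl-2, Bax or PARP. HRP secondary was applied for 1 h, with ECL detection.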

[6] = tested on: MDA-MB-231; experiment: Induction of apoptosis in human MDA-MB-231 cells assessed as decrease in caspase 3 protein level at 10 uM after 48 hrs by Western blotting; format: functional, cell-based
[7] = tested on: MCF7; experiment: Induction of apoptosis in human MCF7 cells assessed as early apoptotic cells at 10 uM after 24 hrs using annexinV-propidium iodide staining by flow cytometry (reference value: 4.24%); format: functional
[8] = tested on: MCF7; experiment: Induction of apoptosis in human MCF7 cells assessed as late apoptotic cells at 10 uM after 24 hrs using annexinV-propidium iodide staining by flow cytometry (reference value: 13.35%); format: functional
[9] = tested on: MCF7; experiment: Induction of apoptosis in human MCF7 cells assessed as necrotic cells at 10 uM after 24 hrs using annexinV-propidium iodide staining by flow cytometry (reference value: 12.09%); format: functional
[10] = tested on: MDA-MB-231; experiment: Cell cycle arrest in human MDA-MB-231 cells assessed as accumulation at G2/M phase at 5 to 10 uM after 16 to 40 hrs using propidium iodide staining by flow cytometry; format: functional, cell-based
Outline: (§2)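 Asynchronous cells were treated with 5 or 10 µM compound or DMSO for 24 h (also 16 and 40 h). They were trypsinized, washed in PBS and fixed/permeabilized in 70% ethanol. Staining was with RNase and propidium iodide for 30 min in the dark at room temperature, followed by flow cytometry. Phase percentages are given minus DMSO control; mean of triplicates.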

[11] = tested on: MDA-MB-231; experiment: Induction of apoptosis in human MDA-MB-231 cells assessed as aberrant gross morphological changes at 10 uM after 48 hrs using propidium iodide staining by confocal microscopic analysis; format: functional, cell-based
[12] = tested on: MDA-MB-231; experiment: Induction of apoptosis in human MDA-MB-231 cells assessed as decrease in cell number at 10 uM after 48 hrs using propidium iodide staining by confocal microscopic analysis; format: functional, cell-based
[13] = Antiproliferative activity against human CL 10.3 cells expressing p-glycoprotein after 72 hrs by WST-1 assay; format: functional, cell-based
Outline: (§3)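 MCF-7 and its P-glycoprotein-overexpressing MDR subline CL 10.3 were grown in DMEM with 10% heat-inactivated FBS. Compounds in DMSO were serially diluted in medium and given to cells for 72 h. Read-out was WST-1 reduction (450 nm, 630 nm reference). IC50 interpolated from log concentration versus fraction surviving; mean (SEM) of triplicates. Ratio is CL 10.3 IC50 over MCF-7 IC50.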

[14] = tested on: MCF7; experiment: Antiproliferative activity against human MCF7 cells expressing estrogen receptor after 72 hrs by WST-1 assay; format: functional, cell-based; conditions: MCF7, 72 h; outline: as §3
[15] = tested on: MCF7; experiment: Antiproliferative activity against human MCF7 cells expressing estrogen receptor after 48 hrs by WST-1 assay; format: functional, cell-based; conditions: MCF7, 48 h
Outline: (§4)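 Cells seeded at 3000/well in DMEM with 10% FBS and left 24 h. Compounds in DMSO were serially diluted in medium (1–100 µM) and added in triplicate. WST-1 was read 48 h after addition: 2–3 h incubation, absorbance at 450 nm with 630 nm reference. IC50 interpolated from log concentration versus fraction surviving; mean (SEM) of triplicate experiments.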

[16] = tested on: MDA-MB-231; experiment: Antiproliferative activity against estrogen receptor-deficient human MDA-MB-231 cells after 48 hrs by WST-1 assay; format: functional, cell-based; conditions: MDA-MB-231, 48 h; outline: as §4
[17] = target: CDK9/cyclin T1 (Homo sapiens) (UniProt O60563+P50750); experiment: Inhibition of at human CDK9/cyclin T1 at 0.1 uM after 40 mins relative to control; format: protein-complex assay
Outline: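 Radiometric screen at 100 nM compound against purified human CDK/cyclin (5–10 mU). Incubation 40 min at room temperature, stopped with phosphoric acid. Read by filtermat scintillation. Activity expressed as % of control, N = 2.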

[18] = tested on: MDA-MB-231; experiment: Cell cycle arrest in human MDA-MB-231 cells assessed as accumulation at G2/M phase at 5 to 10 uM after 24 hrs using propidium iodide staining by flow cytometry; format: functional, cell-based; outline: as §2
[19] = tested on: MCF7; experiment: Cell cycle arrest in human MCF7 cells assessed as accumulation at sub G1 phase at 5 to 10 uM after 24 hrs using propidium iodide staining by flow cytometry; format: functional, cell-based; outline: as §2
[20] = tested on: MDA-MB-231; experiment: Cell cycle arrest in human MDA-MB-231 cells assessed as accumulation at G2/M phase treated at 5 uM for 24 hrs measured after drug washout following 48 hrs growth recovery using propidium iodide staining by flow cytometry; format: functional, cell-based
Outline: (§5)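 Exponentially growing cells exposed 24 h, then held a further 48 h in compound-free medium. Cells trypsinized, pelleted, PBS-washed, permeabilized in 70% ethanol, stained 30 min in the dark at room temperature with PI plus RNase, and analysed by flow cytometry. Phase percentages given after subtracting untreated control. Mean of triplicate experiments.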

[21] = tested on: MDA-MB-231; experiment: Cell cycle arrest in human MDA-MB-231 cells assessed as accumulation at G2/M phase treated at 10 uM for 24 hrs measured after drug washout following 48 hrs growth recovery using propidium iodide staining by flow cytometry; format: functional, cell-based; outline: as §5
[22] = target: T1, Cyclin-dependent kinase 5/CDK5 activator 1 (Homo sapiens) (UniProt Q00535+Q15078); conditions: at 0.1 µM
[23] = target: T1, Cyclin-dependent kinase 5/CDK5 activator 1 (Homo sapiens); conditions: at 0.1 µM; remark: listed apart in the source
[24] = target: Cyclin-dependent kinase 1/cyclin B1 (Homo sapiens) (UniProt P06493+P14635); conditions: at 0.1 µM
Chain of Cyclin-dependent kinase 1/cyclin B1 (Homo sapiens) (P06493 whole entry, looked up): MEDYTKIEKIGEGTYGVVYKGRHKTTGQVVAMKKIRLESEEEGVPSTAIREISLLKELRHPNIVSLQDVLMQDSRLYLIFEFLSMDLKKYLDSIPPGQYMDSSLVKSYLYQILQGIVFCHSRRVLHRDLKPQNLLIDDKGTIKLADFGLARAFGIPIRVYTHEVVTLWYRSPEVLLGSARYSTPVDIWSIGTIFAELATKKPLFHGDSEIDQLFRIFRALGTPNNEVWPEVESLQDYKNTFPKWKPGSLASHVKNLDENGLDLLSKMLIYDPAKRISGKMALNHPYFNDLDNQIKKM
Chain of Cyclin-dependent kinase 1/cyclin B1 (Homo sapiens) (P14635 whole entry, looked up): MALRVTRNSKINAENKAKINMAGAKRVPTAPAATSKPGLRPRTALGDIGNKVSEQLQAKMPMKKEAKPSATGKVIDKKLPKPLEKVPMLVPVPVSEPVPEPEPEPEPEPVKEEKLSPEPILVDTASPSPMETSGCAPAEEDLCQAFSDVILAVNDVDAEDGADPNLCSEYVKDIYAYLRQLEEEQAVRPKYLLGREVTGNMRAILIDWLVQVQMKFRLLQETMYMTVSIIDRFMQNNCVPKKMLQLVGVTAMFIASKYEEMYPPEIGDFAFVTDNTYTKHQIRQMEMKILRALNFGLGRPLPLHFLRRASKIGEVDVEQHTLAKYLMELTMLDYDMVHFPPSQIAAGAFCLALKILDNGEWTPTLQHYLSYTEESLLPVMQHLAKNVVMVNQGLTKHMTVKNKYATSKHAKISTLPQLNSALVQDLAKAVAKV

T1 sequence (Q00535 whole entry): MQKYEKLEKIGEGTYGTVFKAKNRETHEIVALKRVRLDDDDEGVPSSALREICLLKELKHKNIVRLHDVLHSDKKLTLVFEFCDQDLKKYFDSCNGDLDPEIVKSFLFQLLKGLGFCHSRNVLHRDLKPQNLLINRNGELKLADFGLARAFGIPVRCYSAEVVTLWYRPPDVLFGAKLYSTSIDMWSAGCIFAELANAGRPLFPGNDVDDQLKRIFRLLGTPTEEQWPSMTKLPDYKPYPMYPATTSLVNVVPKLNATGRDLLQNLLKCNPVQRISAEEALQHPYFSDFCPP
T1 sequence (Q15078 99-307 partner limits assumed): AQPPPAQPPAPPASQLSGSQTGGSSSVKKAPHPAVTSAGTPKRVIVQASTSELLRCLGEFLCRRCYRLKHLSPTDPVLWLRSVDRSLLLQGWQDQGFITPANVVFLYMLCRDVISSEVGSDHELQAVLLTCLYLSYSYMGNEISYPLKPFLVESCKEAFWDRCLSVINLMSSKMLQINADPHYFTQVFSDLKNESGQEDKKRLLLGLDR

SMILES: CC(C)[C@H](CO)Nc1nc(Nc2ccc(C(=O)NCCNS(=O)(=O)c3cccc4c(N(C)C)cccc34)c(Cl)c2)c2ncn(C(C)C)c2n1
- inhibition [1]: tde
- inhibition [2]: tde
- Activity [3]: Active
- Activity [4]: Active
- Activity [5]: Active
- Activity [6]: Active
- Activity [7]: 10.53%
- Activity [8]: 23.47%
- Activity [9]: 17.15%
- Activity [10]: Active
- Activity [11]: Active
- Activity [12]: Active
- IC50 [13]: 44.1 µM
- IC50 [14]: 4.5 µM
- IC50 [15]: 10 µM
- IC50 [16]: 4.06 µM
- inhibition [17]: 67%
- Activity [18]: Active
- Activity [19]: Active
- Activity [20]: Active
- Activity [21]: Active
- inhibition [22]: 66%
- inhibition [23]: 75%
- inhibition [24]: 35%

Source: ChEMBL document CHEMBL1765024, “Fluorescent cyclin-dependent kinase inhibitors block the proliferation of human breast cancer cells” (Bioorg Med Chem, 2011)
